Calls of active or inactive are those of the source.
Key:
[1] = Drug excretion in bile duct-cannulated Sprague-Dawley rat urine; format: ADME; details: in vivo
[2] = AUC (infinity) in Beagle dog at 0.5 mg/kg, po administered via gavage by HPLC-MS analysis; format: ADME, organism-based, Canis lupus familiaris; set-up: route oral, time infinity, dose 0.5 mg/kg; details: in vivo
Summary of the method: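 Oral dosing in 2% ethanol/40% PEG 300/58% 0.01N HCl: Sprague Dawley rats 5 mg/kg, beagle dogs 0.5 mg/kg, cynomolgus monkeys 3 mg/kg.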

[3] = Immunomodulatory activity in human primary hepatocytes infected with HBV assessed as stimulation of CD8+T cell response to virus by measuring decrease in HBsAg production treated with media from PBMC stimulated with 10 nM compound for 10 days relative to control; format: functional; set-up: scale not given: the % may be the effect or the level left; details: time 10 day
[4] = Volume of distribution at steady state in Beagle dog at 0.25 mg/kg, iv administered as 30 mins infusion by HPLC-MS analysis; format: ADME, organism-based, Canis lupus familiaris; details: in vivo, read-out: Vdss
Summary of the method: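 30-min intravenous infusion: Sprague Dawley rats 1 mg/kg, beagle dogs 0.25 mg/kg, cynomolgus monkeys 0.1 mg/kg; n = 3 per species, reported as mean ± SD.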

[5] = target: T1, C-type lectin domain family 7 member A (Homo sapiens) (UniProt Q9BXN2); experiment: Agonist activity at human Dectin1b expressed in HEK293 cells assessed as increase in NF-kappaB activation up to 10 uM incubated for 24 hrs by quanti-blue SEAP reporter gene assay; format: cell-based; details: dose microM <=10, time 24.0 hrs
T1 sequence (whole entry): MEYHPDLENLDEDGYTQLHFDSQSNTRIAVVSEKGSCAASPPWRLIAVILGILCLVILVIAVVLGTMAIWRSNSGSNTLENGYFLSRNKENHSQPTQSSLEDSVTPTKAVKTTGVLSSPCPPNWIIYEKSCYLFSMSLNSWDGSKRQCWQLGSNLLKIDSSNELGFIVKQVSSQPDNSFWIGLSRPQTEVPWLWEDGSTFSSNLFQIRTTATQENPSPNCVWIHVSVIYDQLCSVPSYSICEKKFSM
Summary of the method: (§1)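 HEK293 cells stably expressing individual human TLRs or other innate immune receptors, used as reporter gene assays. Minimum effective concentration defined as the level giving a 3-fold rise over background.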

Toll-like receptor 8 = target: T2, Toll-like receptor 8 (Homo sapiens, UniProt Q9NR97); experiment: Agonist activity at TLR8 in human cryopreserved PBMC assessed as induction of IL-12p40 production measured after 24 hrs
T2 sequence (Q9NR97 whole entry): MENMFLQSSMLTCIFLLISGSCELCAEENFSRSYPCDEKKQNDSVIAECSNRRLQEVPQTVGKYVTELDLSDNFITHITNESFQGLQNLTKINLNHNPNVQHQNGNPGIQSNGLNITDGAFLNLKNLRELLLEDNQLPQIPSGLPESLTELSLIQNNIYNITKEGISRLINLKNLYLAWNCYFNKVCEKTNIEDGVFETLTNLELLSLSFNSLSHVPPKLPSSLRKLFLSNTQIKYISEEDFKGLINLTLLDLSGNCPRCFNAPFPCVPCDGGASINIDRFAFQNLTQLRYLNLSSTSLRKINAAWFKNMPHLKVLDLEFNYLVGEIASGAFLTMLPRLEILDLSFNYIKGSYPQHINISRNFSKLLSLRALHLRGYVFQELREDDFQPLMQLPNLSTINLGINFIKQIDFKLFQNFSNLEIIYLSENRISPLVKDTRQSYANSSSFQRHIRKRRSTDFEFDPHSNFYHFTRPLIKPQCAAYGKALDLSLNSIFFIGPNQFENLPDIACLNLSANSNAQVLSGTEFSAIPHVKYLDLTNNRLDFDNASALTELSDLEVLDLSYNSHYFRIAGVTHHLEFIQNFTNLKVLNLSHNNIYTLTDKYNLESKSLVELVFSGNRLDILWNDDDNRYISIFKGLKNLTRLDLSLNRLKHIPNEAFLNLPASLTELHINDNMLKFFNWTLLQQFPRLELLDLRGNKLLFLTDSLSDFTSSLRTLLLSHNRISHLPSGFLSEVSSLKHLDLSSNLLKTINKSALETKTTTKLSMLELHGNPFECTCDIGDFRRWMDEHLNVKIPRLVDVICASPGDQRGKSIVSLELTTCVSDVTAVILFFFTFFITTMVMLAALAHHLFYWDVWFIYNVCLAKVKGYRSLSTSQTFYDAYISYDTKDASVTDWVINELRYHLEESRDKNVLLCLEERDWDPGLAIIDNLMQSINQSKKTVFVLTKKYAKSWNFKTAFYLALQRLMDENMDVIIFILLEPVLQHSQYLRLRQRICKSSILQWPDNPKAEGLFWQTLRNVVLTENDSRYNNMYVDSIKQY

[6] = target: Toll-like receptor 2 (Homo sapiens) (UniProt O60603); experiment: Agonist activity at human TLR2 expressed in HEK293 cells assessed as increase in NF-kappaB activation up to 10 uM incubated for 24 hrs by quanti-blue SEAP reporter gene assay; format: cell-based; details: dose microM <=10, time 24.0 hrs; summary of the method: as §1
[7] = Clearance in rat hepatic microsomes at 2 uM measured up to 60 mins in presence of NADPH generating system by LC-MS/MS analysis; format: ADME, Microsome; details: liver microsomes

Chain of Toll-like receptor 2 (Homo sapiens) (O60603 whole entry): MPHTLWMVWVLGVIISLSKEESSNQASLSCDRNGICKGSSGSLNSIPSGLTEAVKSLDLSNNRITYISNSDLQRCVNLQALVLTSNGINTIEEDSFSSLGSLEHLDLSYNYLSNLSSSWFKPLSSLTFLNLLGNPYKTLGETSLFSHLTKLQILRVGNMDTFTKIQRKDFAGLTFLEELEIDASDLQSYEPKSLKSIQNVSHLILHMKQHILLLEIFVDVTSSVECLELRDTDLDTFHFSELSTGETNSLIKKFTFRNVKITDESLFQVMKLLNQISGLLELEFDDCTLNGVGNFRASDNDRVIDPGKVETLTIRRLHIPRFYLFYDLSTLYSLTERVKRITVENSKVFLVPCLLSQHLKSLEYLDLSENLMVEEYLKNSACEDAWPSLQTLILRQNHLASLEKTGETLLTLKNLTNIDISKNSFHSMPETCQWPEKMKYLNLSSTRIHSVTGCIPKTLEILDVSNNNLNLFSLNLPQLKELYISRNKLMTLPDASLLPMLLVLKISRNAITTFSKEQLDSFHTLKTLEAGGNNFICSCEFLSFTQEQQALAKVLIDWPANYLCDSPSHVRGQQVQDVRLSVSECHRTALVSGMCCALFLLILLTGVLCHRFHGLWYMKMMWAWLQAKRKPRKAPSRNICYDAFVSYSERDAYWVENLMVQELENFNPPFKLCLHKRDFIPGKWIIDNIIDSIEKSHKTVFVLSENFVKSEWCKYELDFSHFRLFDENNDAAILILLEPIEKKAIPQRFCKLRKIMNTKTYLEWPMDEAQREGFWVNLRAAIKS

CCCC[C@](C)(CO)Nc1nc(N)nc2cc(F)cnc12 [SELGANTOLIMOD]
Drug excretion [1]: Active | AUC(0-inf) [2]: 0.0118 µM·h | Activity [3]: >50% | Vd [4]: 1.01 L/kg | Activity [5]: inactive | EC50 (Toll-like receptor 8): 220 nM | Activity [6]: inactive | CLhep predicted at 2 µM [7]: 50 mL/min/kg

From ChEMBL document CHEMBL4725242, “Discovery of GS-9688 (Selgantolimod) as a Potent and Selective Oral Toll-Like Receptor 8 Agonist for the Treatment of Chronic Hepatitis B” (J Med Chem, 2020)
